Experimental data reported in ChEMBL document CHEMBL3526053, “Species-dependent uptake of glycylsarcosine but not oseltamivir in Pichia pastoris expressing the rat, mouse, and human intestinal peptide transporter PEPT1” (Drug Metab Dispos, 2012).

Experiments:
[1] = Protein binding in human at 50 to 500 mg, po bid; settings: plasma
[2] = biological target: T1, Solute carrier family 15 member 1 (Homo sapiens, UniProt P46059); test: Inhibition of human recombinant PEPT1 expressed in Pichia pastoris GS115 assessed as [3H]GlySar uptake after 30s by dual-channel liquid scintillation counting analysis
T1 sequence (P46059 whole entry): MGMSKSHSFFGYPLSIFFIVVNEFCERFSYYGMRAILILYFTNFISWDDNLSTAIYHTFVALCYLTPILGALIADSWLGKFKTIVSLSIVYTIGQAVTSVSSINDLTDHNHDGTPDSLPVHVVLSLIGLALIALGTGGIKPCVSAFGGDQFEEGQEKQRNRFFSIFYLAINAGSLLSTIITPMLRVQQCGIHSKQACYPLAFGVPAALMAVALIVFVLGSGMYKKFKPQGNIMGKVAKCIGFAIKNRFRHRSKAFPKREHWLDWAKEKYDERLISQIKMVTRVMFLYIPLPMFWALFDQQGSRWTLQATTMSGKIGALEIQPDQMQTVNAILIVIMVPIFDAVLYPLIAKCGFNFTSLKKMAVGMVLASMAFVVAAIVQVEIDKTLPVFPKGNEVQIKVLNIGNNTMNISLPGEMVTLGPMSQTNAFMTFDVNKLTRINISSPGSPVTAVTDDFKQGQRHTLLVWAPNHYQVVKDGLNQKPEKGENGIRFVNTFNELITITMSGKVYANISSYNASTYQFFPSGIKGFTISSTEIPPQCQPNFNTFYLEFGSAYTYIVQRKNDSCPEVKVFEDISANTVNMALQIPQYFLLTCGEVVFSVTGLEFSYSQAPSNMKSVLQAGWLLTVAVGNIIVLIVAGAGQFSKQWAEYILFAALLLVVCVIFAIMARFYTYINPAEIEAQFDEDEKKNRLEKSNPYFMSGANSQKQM

[3] = biological target: T2, Solute carrier family 15 member 1 (Mus musculus, UniProt Q9JIP7); test: Inhibition of mouse recombinant PEPT1 expressed in Pichia pastoris GS115 assessed as [3H]GlySar uptake after 30s by dual-channel liquid scintillation counting analysis
T2 sequence (Q9JIP7 whole entry): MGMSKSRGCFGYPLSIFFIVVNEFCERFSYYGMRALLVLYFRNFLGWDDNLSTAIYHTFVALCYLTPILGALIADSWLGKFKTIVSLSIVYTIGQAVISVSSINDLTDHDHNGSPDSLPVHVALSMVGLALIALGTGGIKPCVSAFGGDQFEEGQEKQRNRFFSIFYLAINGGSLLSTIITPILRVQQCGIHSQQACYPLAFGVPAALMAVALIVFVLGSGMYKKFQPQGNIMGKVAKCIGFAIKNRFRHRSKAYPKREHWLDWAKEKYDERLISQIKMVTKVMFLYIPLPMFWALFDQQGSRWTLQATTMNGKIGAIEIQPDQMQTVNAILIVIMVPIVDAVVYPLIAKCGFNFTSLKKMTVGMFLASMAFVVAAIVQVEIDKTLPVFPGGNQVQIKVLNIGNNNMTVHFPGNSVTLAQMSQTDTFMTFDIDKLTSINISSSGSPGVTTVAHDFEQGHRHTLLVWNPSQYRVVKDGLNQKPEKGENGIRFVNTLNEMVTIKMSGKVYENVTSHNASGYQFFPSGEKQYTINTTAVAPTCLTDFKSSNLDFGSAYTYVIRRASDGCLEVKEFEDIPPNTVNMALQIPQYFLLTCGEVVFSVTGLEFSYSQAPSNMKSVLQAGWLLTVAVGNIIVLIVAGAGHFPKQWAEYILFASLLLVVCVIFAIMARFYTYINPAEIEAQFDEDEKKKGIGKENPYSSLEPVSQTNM

[4] = biological target: T3, Solute carrier family 15 member 1 (Rattus norvegicus, UniProt P51574); test: Inhibition of rat recombinant PEPT1 expressed in Pichia pastoris GS115 assessed as [3H]GlySar uptake after 30s by dual-channel liquid scintillation counting analysis
T3 sequence (P51574 whole entry): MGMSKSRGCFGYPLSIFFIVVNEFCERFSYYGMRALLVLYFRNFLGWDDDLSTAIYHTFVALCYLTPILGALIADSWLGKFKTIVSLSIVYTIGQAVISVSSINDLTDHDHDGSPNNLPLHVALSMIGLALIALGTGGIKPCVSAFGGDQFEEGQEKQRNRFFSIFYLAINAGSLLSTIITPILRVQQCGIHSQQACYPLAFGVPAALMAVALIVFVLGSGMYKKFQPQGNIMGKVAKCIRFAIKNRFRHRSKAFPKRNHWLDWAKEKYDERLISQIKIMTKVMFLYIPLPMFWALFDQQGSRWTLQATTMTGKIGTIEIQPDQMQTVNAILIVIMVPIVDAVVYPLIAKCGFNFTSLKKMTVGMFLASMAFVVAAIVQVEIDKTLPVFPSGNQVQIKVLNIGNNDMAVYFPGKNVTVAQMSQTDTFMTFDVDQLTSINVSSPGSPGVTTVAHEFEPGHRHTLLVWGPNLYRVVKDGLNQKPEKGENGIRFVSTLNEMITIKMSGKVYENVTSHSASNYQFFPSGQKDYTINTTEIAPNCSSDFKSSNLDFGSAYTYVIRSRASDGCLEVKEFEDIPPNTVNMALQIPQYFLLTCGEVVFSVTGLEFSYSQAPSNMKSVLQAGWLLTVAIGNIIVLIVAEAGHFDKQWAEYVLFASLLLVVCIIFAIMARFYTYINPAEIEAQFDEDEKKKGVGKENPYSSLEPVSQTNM

[5] = biological target: T1, Solute carrier family 15 member 1; test: Drug uptake in Pichia pastoris GS115 expressing human recombinant PEPT1 at 0 degC measured immediately after drug addition by dual-channel liquid scintillation counting analysis; format: ADME
In short: (§1)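 Nonspecific binding of 5.0 µM [14C]oseltamivir is measured at 0°C in pH 6.5 phosphate buffer. The incubation is quenched immediately after adding the drug to the methanol-induced yeast suspension. Bound radioactivity is counted by liquid scintillation and expressed as pmol/OD600. Mean ± SE (n=6).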

[6] = biological target: T2, Solute carrier family 15 member 1; test: Drug uptake in Pichia pastoris GS115 expressing mouse recombinant PEPT1 at 0 degC measured immediately after drug addition by dual-channel liquid scintillation counting analysis; format: ADME; in short: as §1
[7] = biological target: T3, Solute carrier family 15 member 1; test: Drug uptake in Pichia pastoris GS115 expressing rat recombinant PEPT1 at 0 degC measured immediately after drug addition by dual-channel liquid scintillation counting analysis; format: ADME; in short: as §1
Komagataella pastoris [8] = test: Stability in Pichia pastoris GS115 expressing human recombinant PEPT1 at 5 uM measured for up to 30 mins by HPLC analysis; format: ADME, organism-based; settings: 0.5 h
In short: (§2)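 [14C]oseltamivir 5.0 µM with [14C]PEG200 5.0 µM internal standard was incubated with induced GS115 cells (vector, human, mouse or rat PEPT1) at 24°C, pH 6.5, for up to 30 min. Reactions were quenched with 20% trichloroacetic acid and centrifuged at 4°C. Supernate was analysed by HPLC with radiochemical detection; retention 14.9 min for oseltamivir, 3.6 min for PEG200. n=6.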

Komagataella pastoris [9] = test: Stability in Pichia pastoris GS115 expressing mouse recombinant PEPT1 at 5 uM measured for up to 30 mins by HPLC analysis; format: ADME, organism-based; settings: 0.5 h; in short: as §2
Komagataella pastoris [10] = test: Stability in Pichia pastoris GS115 expressing rat recombinant PEPT1 at 5 uM measured for up to 30 mins by HPLC analysis; format: ADME, organism-based; settings: 0.5 h; in short: as §2
Komagataella pastoris [11] = test: Stability in Pichia pastoris GS115 at 5 uM measured for up to 30 mins by HPLC analysis; format: ADME, organism-based; settings: 0.5 h; in short: as §2

Work on `CCOC(=O)C1=C[C@@H](OC(CC)CC)[C@H](NC(C)=O)[C@@H](N)C1.O=P(O)(O)O` [OSELTAMIVIR PHOSPHATE] yielded a fraction unbound [1] of 0.58, an IC50 [2] of 27.4 mM and an IC50 [3] of 10.7 mM. The IC50 [4] was 18.3 mM, the Drug uptake [5] was 0.2 pmol/OD and the Drug uptake [6] was 0.2 pmol/OD. For the same compound, the Drug uptake [7] was 0.2 pmol/OD, the Stability (Komagataella pastoris [8]) was “Stable” and the Stability (Komagataella pastoris [9]) was “Stable”. The Stability (Komagataella pastoris [10]) was “Stable” and the Stability (Komagataella pastoris [11]) was “Stable”.
